Compound activity (PubChem)
dFosB activator – activators of delta FosB homodimer, primary screen, biochemical, fluorescence polarization, TAMRA-CDK5 oligo, single point | Protein FosB (Mus musculus), P13346 | purified delta FosB; percent of positive-control signal above neutral wells | activation, % at 25 µM | 0.99% of 340,000 active;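 active means mean activation above about 17%, with every replicate also reaching it, limit read from the data, passing the limit was not always enough; inconclusive means only one of the two conditions met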
CDK5 p35 inh – inhibitors of human CDK5/p35 kinase, primary screen, biochemical, single concentration; inhibition, % at 10 µM; Cyclin-dependent kinase 5 (Homo sapiens) + Cyclin-dependent kinase 5 activator 1 (Homo …; Recombinant CDK5/p35, ADP-Glo luminescence, 60 min; 0.01% of 330,000 active;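 active means highest replicate inhibition of at least 50% and at least 75% of replicates reaching 50%; inconclusive means only one of the two criteria met; inactive means both criteria failed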;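 further: plate controls were DMSO neutral control for no effect and GW8510 at 10 µM for full effect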
Target sequence (Q00535 whole entry, looked up): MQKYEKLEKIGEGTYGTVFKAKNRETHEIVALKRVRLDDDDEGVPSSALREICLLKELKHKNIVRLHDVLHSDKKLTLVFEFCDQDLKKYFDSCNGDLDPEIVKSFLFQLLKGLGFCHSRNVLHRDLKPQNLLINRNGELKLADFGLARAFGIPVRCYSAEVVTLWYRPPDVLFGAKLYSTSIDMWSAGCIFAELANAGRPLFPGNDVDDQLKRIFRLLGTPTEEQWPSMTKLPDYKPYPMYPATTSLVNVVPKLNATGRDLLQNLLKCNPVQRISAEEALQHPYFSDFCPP
Target sequence (Q15078 whole entry, looked up): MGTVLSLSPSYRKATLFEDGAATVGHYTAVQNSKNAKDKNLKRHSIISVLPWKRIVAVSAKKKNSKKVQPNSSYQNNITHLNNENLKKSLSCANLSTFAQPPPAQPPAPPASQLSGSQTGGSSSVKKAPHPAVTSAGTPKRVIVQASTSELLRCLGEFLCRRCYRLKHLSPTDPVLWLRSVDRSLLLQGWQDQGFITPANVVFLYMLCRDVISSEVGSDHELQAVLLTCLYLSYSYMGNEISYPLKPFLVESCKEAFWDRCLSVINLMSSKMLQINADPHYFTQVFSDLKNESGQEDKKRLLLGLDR
Statin myotox sup – suppressors of statin myotoxicity in C2C12 myotubes, primary screen, cell-based, single point, plate reader | rescue of ATP level, % at 7.49 µM | AID 602340, 2012 | C2C12 myotubes + simvastatin, ATP luminescence, 48 h; scaled: DMSO 0, geranylgeraniol control 100 | 0.78% of 330,000 active;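 active means mean ATP rescue above about 67%, or every replicate alone reaching that limit, limit read from the data, passing the limit was not always enough; inconclusive means no clear call, values can overlap the other calls; inactive means mean under the limit and some replicate under it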;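 further: myotubes were challenged with 10 µM simvastatin during compound exposure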
CAL PDZ FP-1 – CAL PDZ peptide-binding inhibitors, primary screen, biochemical, fluorescence polarization, Cer-tagged CAL PDZ, HTS. 0.02% of 330,000 active. inhibition, % at 20 µM. purified CAL PDZ, TMR-peptide fluorescence polarization, 1 h. Golgi-associated PDZ and coiled-coil motif-containing protein (Homo sapiens), Q9HD26;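 active means highest replicate inhibition of at least 40%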;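 further: plate controls were DMSO neutral control wells for no effect and unlabeled competitor peptide control wells for full effect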
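Test system: purified CerCALP PDZ construct; Compound dosing: one concentration, 20 µM compound; Also added: TMR-labelled reporter peptide T*-PRC34 bound in PDZ groove; Read-out: inhibition from polarization loss; Controls: unlabelled peptide and DMSO controls; Signal: FP readout, S and P plane fluorescence; Incubation: 1 h at RT.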
S100A4 MyoIIA – inhibitors of S100A4-myosin IIA peptide binding, primary screen, biochemical, fluorescence polarization, TAMRA-MyoIIA peptide; Protein S100-A4 (Homo sapiens), P26447; AID 652163, 2013; inhibition, % at 10.7 µM; 0.14% of 360,000 active;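 active means mean inhibition of at least 70% across replicates, with every replicate also reaching that level; inconclusive means mean inhibition reaches 70% but some replicates fall short; inactive means mean inhibition below 70%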
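assay system = human S100A4 monomer with TAMRA-labelled myosin IIA peptide | also added = labelled myosin peptide probe, 5 nM | incubation = 5 min between mix addition and reading | control set = DMSO and TFP controls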
CAL PDZ FP-2 – untagged CAL PDZ binding inhibitors, primary screen, biochemical, fluorescence polarization, HTS; Golgi-associated PDZ and coiled-coil motif-containing protein (Homo sapiens), Q9HD26; purified CAL PDZ, TMR-peptide fluorescence polarization, 1 h; inhibition, % at 24.9 µM; 0.92% of 300,000 active;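 active means mean inhibition of at least 30% with at least half of replicates also reaching 30%; inconclusive means no clear call, values can overlap the other calls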;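 further: 0% = DMSO neutral control and 100% = excess unlabeled competitor peptide PRC23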
The depositor's hits bear a star. Compounds with a hit are over-represented: about 2% of the library has one in this group of screens.

`Cc1cc(N2CCN(C)CC2)nc(-c2ccccc2O)n1` gave dFosB activator 0, CDK5 p35 inh 0, CAL PDZ FP-1 -3, S100A4 MyoIIA 2 and CAL PDZ FP-2 -3.
For CCOCCCNC(=O)N[C@@H](C)C(=O)OC the results were dFosB activator 8, CDK5 p35 inh 0, Statin myotox sup -6 and CAL PDZ FP-2 62*.
`N#CC1=C(N)N(c2ccccc2)C(=O)C1` gave dFosB activator -4, CDK5 p35 inh -1, Statin myotox sup 106*, CAL PDZ FP-1 0 and CAL PDZ FP-2 2.
`COc1ccccc1NC(=O)CCc1c(C)[nH]c(=O)c(C#N)c1C` gave dFosB activator 0, CDK5 p35 inh -1, Statin myotox sup 97*, CAL PDZ FP-1 0 and CAL PDZ FP-2 0.
O=C(NC1CCCCC1)c1ccc([N+](=O)[O-])o1 was read as dFosB activator 2, CDK5 p35 inh 2, Statin myotox sup 69*, CAL PDZ FP-1 -2 and CAL PDZ FP-2 -3.
Screening S=C(NCc1ccc(Cl)cc1)Nc1ccccc1 returned dFosB activator 0, CDK5 p35 inh -1, Statin myotox sup 129*, CAL PDZ FP-1 -3, S100A4 MyoIIA -1 and CAL PDZ FP-2 -1.
For CC(=O)OC(C)C(=O)NS(=O)(=O)c1ccc(C)cc1 (stereo unspecified) the results were dFosB activator -3, CDK5 p35 inh -2, CAL PDZ FP-1 -2, S100A4 MyoIIA 22 and CAL PDZ FP-2 2.
C[C@@H]1CN([C@H](C)CO)C(=O)c2cc(NC(=O)Cc3ccccc3)ccc2O[C@@H]1CN(C)Cc1ccncc1 was read as Statin myotox sup 11 and S100A4 MyoIIA 8.
For Cc1cc(N2CCN(C)CC2)nc2ccc(NC(=S)NCCN3CCc4ccccc4C3)cc12 the results were dFosB activator 35*, CDK5 p35 inh -2, Statin myotox sup -20, CAL PDZ FP-1 2, S100A4 MyoIIA 4 and CAL PDZ FP-2 -5.
For CCN(C(=O)Cn1nc(C)n2c(cc3cc(C)ccc32)c1=O)c1ccccc1 the results were dFosB activator -19, CDK5 p35 inh 0, Statin myotox sup -13, CAL PDZ FP-1 -2 and S100A4 MyoIIA -9.
CN1CCN(c2nc3c(c(=O)[nH]c(=O)n3C)n2Cc2ccccc2F)CC1 was read as dFosB activator -1, CDK5 p35 inh 0, Statin myotox sup 2, CAL PDZ FP-1 -1 and CAL PDZ FP-2 51*.
Screening CCOC(=O)C1CCCN(C(c2ccccn2)c2c(C)[nH]c3ccccc23)C1 (stereo unspecified) returned dFosB activator 0, CDK5 p35 inh -1, CAL PDZ FP-1 -2, S100A4 MyoIIA 0 and CAL PDZ FP-2 119*.
For C[C@H](CO)N1C[C@H](C)[C@H](CN(C)S(=O)(=O)c2cccs2)Oc2c(NS(=O)(=O)c3cccs3)cccc2C1=O the results were Statin myotox sup 16 and S100A4 MyoIIA -2.
COc1cccc(/C=N/NC(=O)c2c(C)nc3ccc(Cl)cn23)c1O was read as dFosB activator -1, CDK5 p35 inh -1, Statin myotox sup 8, CAL PDZ FP-1 0, S100A4 MyoIIA -1 and CAL PDZ FP-2 62*.
For CCc1nc(SCC(=O)N2CCCCCC2)c2c(=O)n(C)c(=O)n(C)c2n1 the results were dFosB activator -14, CDK5 p35 inh 0, Statin myotox sup -19, CAL PDZ FP-1 -1, S100A4 MyoIIA -1 and CAL PDZ FP-2 -5.
Screening COc1ccc(CNC(=O)C[C@@H]2CC[C@@H](NC(=O)CN(C)C)[C@H](CO)O2)cc1 returned Statin myotox sup -4 and S100A4 MyoIIA -4.
For Cc1ccc(Cl)cc1N1CCN(C(=O)c2ccc(CN3CCOCC3)cc2)CC1 the results were dFosB activator -8, CDK5 p35 inh -1, Statin myotox sup 0, CAL PDZ FP-1 -2, S100A4 MyoIIA 3 and CAL PDZ FP-2 -7.
Screening O=C(N/N=C/c1c(O)ccc2ccccc12)c1ccc(Br)o1 returned dFosB activator 30*, CDK5 p35 inh -2, Statin myotox sup -17, CAL PDZ FP-1 -2, S100A4 MyoIIA -5 and CAL PDZ FP-2 -4.
For COCCNC(=O)CCc1ccc(S(=O)(=O)Nc2ccc(C)cc2)cc1 the results were dFosB activator 5, CDK5 p35 inh 1, Statin myotox sup -2 and CAL PDZ FP-1 0.
`COc1ccc(NC(=O)CN(C)C(=O)C2CC(=O)N(c3ccc4c(c3)OCCO4)C2)cc1` (stereo unspecified) gave dFosB activator 1, CDK5 p35 inh 0, CAL PDZ FP-1 -3, S100A4 MyoIIA 154* and CAL PDZ FP-2 -1.
`Nn1c(SCC(=O)Nc2ccc3c(c2)OCCO3)nnc(CCC(=O)O)c1=O` gave dFosB activator 3, CDK5 p35 inh 1, Statin myotox sup -1, CAL PDZ FP-1 1, S100A4 MyoIIA -24 and CAL PDZ FP-2 83*.
For C/C=C/c1ccc([C@H]2[C@H](CO)N[C@H]2CN(CC)C(=O)c2ccccn2)cc1 the results were Statin myotox sup -19 and S100A4 MyoIIA -8.
`COC(=O)c1ccc(NC(=O)c2ccccc2)o1` gave dFosB activator -9, CDK5 p35 inh 0, Statin myotox sup -2, CAL PDZ FP-1 0 and CAL PDZ FP-2 -3.
For CCCSc1nnc(CN2CCOCC2)n1C the results were dFosB activator 2, CDK5 p35 inh -1, Statin myotox sup 111* and CAL PDZ FP-2 1.
For Cc1ccc2nc(-c3ccccc3Cl)cc(C(=O)Nc3cc(C)on3)c2c1 the results were dFosB activator -2, CDK5 p35 inh 0, Statin myotox sup 109*, CAL PDZ FP-1 -1 and CAL PDZ FP-2 -3.
Screening COc1ccc(NC(=O)Nc2nc(C(N)CC(C)C)cs2)cc1 (stereo unspecified) returned Statin myotox sup -23 and S100A4 MyoIIA -4.
For O=c1c2ccccc2c2ccccc2c(=O)n1-c1ccccc1 the results were dFosB activator -16, CDK5 p35 inh -1, CAL PDZ FP-1 -2, S100A4 MyoIIA 4 and CAL PDZ FP-2 -3.
COc1ccc(S(=O)(=O)NC(N)=NCCc2ccc(OC)c(OC)c2)cc1C was read as dFosB activator -2, CDK5 p35 inh 1, CAL PDZ FP-1 -2, S100A4 MyoIIA 10 and CAL PDZ FP-2 -1.
For CCn1nc(NS(=O)(=O)c2ccccc2)c2cc3ccccc3nc21 the results were dFosB activator -4, CDK5 p35 inh 2, Statin myotox sup 15, CAL PDZ FP-1 0, S100A4 MyoIIA 11 and CAL PDZ FP-2 6.
